# What was measured:
# [1] = Volume of distribution at steady state in cynomolgus monkey at 1.2 mg/kg, iv; type: ADME, organism-based, Macaca fascicularis; settings: in vivo, read-out: Vdss
# [2] = Clearance in rat at 1.1 mg/kg, iv; type: ADME, organism-based; settings: in vivo
# [3] = Drug metabolism in cynomolgus monkey hepatocytes assessed as (S)-5-benzyl-N-(4-oxo-2,3,4,5-tetrahydrobenzo[b][1,4]oxazepin-3-yl)-1H-1,2,4-triazole-3-carboxamide formation at 10 uM measured up to 4 hrs; type: ADME, cell-based, Macaca fascicularis, Hepatocyte
# Outline: (§1)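 Compound at 10 μM was incubated with hepatocyte suspensions at 1 million cells/mL. Incubation ran at 37°C under 5% CO2:95% O2 for up to 4 h.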
# [4] = Tmax in cynomolgus monkey at 1.9 mg/kg, po; type: ADME, organism-based, Macaca fascicularis; settings: in vivo
# [5] = Fraction unbound in human blood; type: ADME, tissue-based
# [6] = Clearance in cynomolgus monkey at 1.2 mg/kg, iv; type: ADME, organism-based, Macaca fascicularis; settings: in vivo
# [7] = Drug metabolism in cynomolgus monkey hepatocytes assessed as (S)-3-amino-5-methyl-2,3-dihydrobenzo[b][1,4]oxazepin-4(5H)-one formation at 10 uM measured up to 4 hrs; type: ADME, cell-based, Macaca fascicularis, Hepatocyte; outline: as §1
# [8] = Lipophilicity, log D of the compound at pH 7.4 by RP-HPLC method; type: physicochemical; settings: buffer
# Outline: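 Chromatographic hydrophobicity index (CHI) log D at pH 7.4, calculated from the retention time in a fast-gradient reverse-phase HPLC run.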
# [9] = Fraction unbound in dog blood; type: ADME, tissue-based, Canis lupus familiaris
# [10] = Half-life in rat at 1.1 mg/kg, iv; type: ADME, organism-based; settings: in vivo
# [11] = Drug metabolism in rat hepatocytes assessed as (S)-5-benzyl-N-(4-oxo-2,3,4,5-tetrahydrobenzo[b][1,4]oxazepin-3-yl)-1H-1,2,4-triazole-3-carboxamide formation at 10 uM measured up to 4 hrs; type: ADME, cell-based, Hepatocyte; outline: as §1
# [12] = tested on: Brain; assay: Drug uptake in Han Wistar rat brain at 2 mg/kg, iv administered as 4 hrs infusion; type: ADME, organism-based; settings: in vivo
# Outline: (§2)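 Rats received a 4 h iv infusion, after which terminal tissue samples were collected. Parent drug concentrations were measured in each tissue and compared with blood levels.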
# [13] = Stability in cynomolgus monkey microsomes measured up to 45 mins; type: ADME, Macaca fascicularis, Microsome; settings: 0.75 h
# [14] = tested on: Cynomolgus monkey; assay: Toxicity in cynomolgus monkey at 2 to 1000 mg/kg, po after 1 month; type: organism-based, Macaca fascicularis; settings: in vivo, 730.5 h
# [15] = Stability in dog microsomes measured up to 45 mins; type: ADME, Canis lupus familiaris, Microsome; settings: 0.75 h
# [16] = tested on: Kidney; assay: Drug uptake in Han Wistar rat kidney at 2 mg/kg, iv administered as 4 hrs infusion; type: ADME, organism-based; settings: in vivo; outline: as §2
# [17] = tested on: Liver; assay: Drug uptake in Han Wistar rat liver at 2 mg/kg, iv administered as 4 hrs infusion; type: ADME, organism-based; settings: in vivo; outline: as §2
# [18] = Drug metabolism in cynomolgus monkey hepatocytes assessed as 5-benzyl-1H-1,2,4-triazole-3-carboxylic acid formation at 10 uM measured up to 4 hrs; type: ADME, cell-based, Macaca fascicularis, Hepatocyte; outline: as §1
# [19] = tested on: Blood; assay: Drug uptake in Han Wistar rat blood at 2 mg/kg, iv administered as 4 hrs infusion; type: ADME, organism-based; settings: in vivo; outline: as §2
# [20] = Drug metabolism in human hepatocytes assessed as (S)-3-amino-5-methyl-2,3-dihydrobenzo[b][1,4]oxazepin-4(5H)-one formation at 10 uM measured up to 4 hrs; type: ADME, cell-based, Hepatocyte; outline: as §1
# [21] = tested on: MDR1; assay: Permeability across dog MDCK cells expressing MDR1; type: ADME, cell-based, Canis lupus familiaris; settings: read-out: permeability
# [22] = Kinetic solubility in phosphate buffer saline at pH 7.4 by chemiluminescence nitrogen detection method; type: physicochemical; settings: phosphate buffered saline, read-out: Kinetic_solubility
# Outline: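 Kinetic aqueous solubility measured by chemiluminescent nitrogen detection (CLND) in phosphate-buffered saline pH 7.4. The solution was prepared from a DMSO stock of the inhibitor.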
# [23] = Drug metabolism in rat hepatocytes assessed as 5-benzyl-1H-1,2,4-triazole-3-carboxylic acid formation at 10 uM measured up to 4 hrs; type: ADME, cell-based, Hepatocyte; outline: as §1
# [24] = Oral bioavailability in rat at 2.1 mg/kg; type: ADME, organism-based; settings: in vivo
# [25] = Solubility of the compound in FaSSIF; type: physicochemical
# [26] = Drug metabolism in human hepatocytes assessed as 5-benzyl-1H-1,2,4-triazole-3-carboxylic acid formation at 10 uM measured up to 4 hrs; type: ADME, cell-based, Hepatocyte; outline: as §1
# [27] = Stability in rat microsomes measured up to 45 mins; type: ADME, Microsome; settings: 0.75 h
# [28] = Volume of distribution at steady state in rat at 1.1 mg/kg, iv; type: ADME, organism-based; settings: in vivo, read-out: Vdss
# [29] = Inhibition of recombinant human cytochrome P450; type: ADME; settings: recombinant enzyme
compound,measurement,setting,value
CN1C(=O)[C@@H](NC(=O)c2nnc(Cc3ccccc3)[nH]2)COc2ccccc21 [GSK2982772],Vd,[1],2.2 L/kg
same,clearance,[2],17 mL/min/kg
same,Drug metabolism,[3],Metabolite_Detected
same,Tmax,[4],1.8 h
same,fraction unbound,[5],0.074
same,clearance,[6],10 mL/min/kg
same,Drug metabolism,[7],Metabolite_Detected
same,chromatographic logD,[8],3.8
same,fraction unbound,[9],0.11
same,half-life,[10],3.9 h
same,Drug metabolism,[11],Metabolite_Detected
same,Drug uptake,[12],4%
same,Stability,[13],Stable
same,Activity,[14],Non-Toxic
same,Stability,[15],Stable
same,Drug uptake,[16],Active
same,Drug uptake,[17],Active
same,Drug metabolism,[18],Metabolite_Detected
same,Drug uptake,[19],Active
same,Drug metabolism,[20],Metabolite_Detected
same,Papp,[21],21 ×10⁻⁶ cm/s
same,solubility kinetic,[22],100 µg/mL
same,Drug metabolism,[23],Metabolite_Detected
same,bioavailability,[24],110%
same,solubility,[25],230 µg/mL
same,Drug metabolism,[26],Metabolite_Detected
same,Stability,[27],Stable
same,Vd,[28],2.7 L/kg
same,inhibition (INH),[29],Not Active

# Source: ChEMBL document CHEMBL3997808 (J Med Chem, 2017)
